ChEMBL document CHEMBL4118028, “Sesquiterpene Quinones/Hydroquinones from the Marine Sponge Spongia pertusa Esper” (J Nat Prod, 2017)

What was measured:
A549 = assay: Cytotoxicity against human A549 cells after 72 hrs by CCK8 assay; type: functional, cell-based; settings: A549, 72 h
U-937 = assay: Cytotoxicity against human U937 cells after 72 hrs by CCK8 assay; settings: U-937, 72 h
HeLa = assay: Cytotoxicity against human HeLa cells after 72 hrs by CCK8 assay; type: functional, cell-based
HepG2 = assay: Cytotoxicity against human HepG2 cells after 72 hrs by CCK8 assay; settings: HepG2, 72 h
[1] = molecular target: Cyclin-dependent kinase 2 (Homo sapiens, UniProt P24941); assay: Binding affinity to CDK2 (unknown origin) by surface plasmon resonance analysis
In short: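 CDK-2 amine-coupled to CM5 chip flow cell 2 (50 μg/mL in 10 mM acetate pH 4.5, ~5500 RU). BSA reference cell (pH 3.8, ~6000 RU) subtracted. Running buffer PBS pH 7.4, 25 °C, 30 μL/min. Analytes at several concentrations injected 120 s, 120 s dissociation, with solvent correction. Glycine-HCl pH 2.1 regeneration for 30 s. Kd from steady-state affinity model fit.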

In the case of `CCOC1=CC(=O)C2=C(C[C@@H]3[C@@]4(C)CCCC(C)(C)[C@@H]4CC[C@@]3(C)O2)C1=O`, the IC50 (A549) is reported as > 10 µM.

With `C=C1CCC[C@@]23OC4=C(C[C@]2(C)[C@@H](C)CC[C@@]13C)C(=O)C(NC)=CC4=O` the IC50 (A549) was > 10 µM.

In the case of `C=C1CCC[C@@H]2[C@@]1(C)CC[C@@]1(C)OC3=C(C[C@@]21C)C(=O)C(NC)=CC3=O`, the IC50 (A549) is reported as > 10 µM.

In the case of `COc1cccc2c1C(=O)c1c(O)c3c(c(O)c1C2=O)C[C@@](O)(C(=O)CO)C[C@@H]3O[C@H]1C[C@H](N)[C@H](O)[C@H](C)O1` [DOXORUBICIN], the IC50 (A549) is reported as 0.1 µM.

In the case of `C=C1CCC[C@H]2[C@](C)(CC3=C(O)C(=O)C=C(NCCc4ccccc4)C3=O)[C@@H](C)CC[C@]12C`, the IC50 (A549) is reported as > 10 µM, the IC50 (U-937) is reported as 0.6 µM and the IC50 (HeLa) is reported as 5.4 µM. It also gave an IC50 (HepG2) of 3.5 µM.

In the case of `C=C1CCC[C@H]2[C@]3(C)CC4=C(O[C@]3(C)CC[C@]12C)C(=O)C=C(NC)C4=O`, the IC50 (A549) is reported as > 10 µM and the Kd [1] is reported as 4.8 µM.

For `C=C1CCC[C@@]23OC4=C(C[C@]2(C)[C@@H](C)CC[C@@]13C)C(=O)C(OCC)=CC4=O`, the IC50 (A549) was > 10 µM.

With `C=C1CCC[C@H]2[C@]3(C)CC4=C(O[C@]3(C)CC[C@]12C)C(=O)C=C(OCC)C4=O` the IC50 (A549) was > 10 µM.
